Active and inactive are the calls of the source. The calls are words filed in the database; no cut-off is given here.
Key:
[1] = tested on: A549; experiment: Cell cycle arrest in human A549 cells assessed as accumulation at G2/M phase at 10 uM at 24 hrs; format: functional
Procedure, shortened: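 A549 human lung carcinoma cells were grown in E-MEM with 10% FBS, 2 mM L-glutamine, penicillin and non-essential amino acids at 37 °C, 5% CO2. Cells were seeded at 10⁵–2·10⁵ per well, attached 24 h, then drug-treated (DMSO vehicle control) for 24 h at 37 °C. They were harvested by trypsin, stained for DNA with the CycleTEST PLUS kit, and analysed by flow cytometry for G2/M fraction.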

[2] = tested on: A549; experiment: Cytotoxicity against human A549 cells after 24 hrs by MTS assay; format: functional, cell-based
Procedure, shortened: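 A549 cells seeded at 10³ cells/well, allowed to attach 24 h, then exposed to drug prepared in medium at 1, 10 or 100 µM for 24 h. MTS/PES reagent added, 1 h at 37 °C, absorbance read at 490 nm. Quintuplicate wells; viability expressed as percentage of control.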

[3] = molecular target: Tubulin (Sus scrofa) (UniProt P02554+P02550); experiment: Inhibition of pig brain tubulin polymerization at 10 uM
Tubulin (Sus scrofa), sequence (P02550 whole entry, looked up): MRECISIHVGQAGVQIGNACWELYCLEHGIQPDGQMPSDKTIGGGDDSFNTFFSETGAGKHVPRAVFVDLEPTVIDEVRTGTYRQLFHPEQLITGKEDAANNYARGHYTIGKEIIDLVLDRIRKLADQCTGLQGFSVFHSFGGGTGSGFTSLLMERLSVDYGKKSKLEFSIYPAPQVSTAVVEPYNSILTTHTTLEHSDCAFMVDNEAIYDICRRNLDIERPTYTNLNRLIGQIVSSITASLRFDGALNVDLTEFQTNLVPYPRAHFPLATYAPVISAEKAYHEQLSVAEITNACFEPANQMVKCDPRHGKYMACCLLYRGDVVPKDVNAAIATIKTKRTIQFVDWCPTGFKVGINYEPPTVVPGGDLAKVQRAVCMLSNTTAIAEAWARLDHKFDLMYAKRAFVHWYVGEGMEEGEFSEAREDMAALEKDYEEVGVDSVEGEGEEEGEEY
Tubulin (Sus scrofa), sequence (P02554 whole entry, looked up): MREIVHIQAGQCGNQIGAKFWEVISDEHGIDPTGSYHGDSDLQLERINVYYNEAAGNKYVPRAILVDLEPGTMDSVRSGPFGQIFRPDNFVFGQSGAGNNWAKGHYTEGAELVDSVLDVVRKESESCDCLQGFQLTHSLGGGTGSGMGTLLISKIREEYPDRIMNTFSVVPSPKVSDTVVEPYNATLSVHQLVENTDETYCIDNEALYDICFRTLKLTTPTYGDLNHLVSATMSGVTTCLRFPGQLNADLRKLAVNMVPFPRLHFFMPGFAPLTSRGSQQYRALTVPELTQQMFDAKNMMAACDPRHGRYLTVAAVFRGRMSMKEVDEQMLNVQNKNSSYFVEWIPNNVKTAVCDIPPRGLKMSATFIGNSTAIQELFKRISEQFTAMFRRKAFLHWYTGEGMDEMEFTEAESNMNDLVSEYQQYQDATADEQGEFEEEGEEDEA
Procedure, shortened: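 Tubulin purified from porcine brain by three warm-cold cycles plus anion-exchange to remove MAPs. Tubulin at 2.7 mg/ml was preincubated with drug (final 10 µM, 0.2% DMSO) in GTP-free K-Pipes pH 6.9 buffer with 10% glycerol, 15 min at 37 °C. Then 1 mM GTP was added and the mix held 30 min at 37 °C. Polymer and soluble fractions were separated at 30,000g and run on SDS-PAGE with Coomassie staining; densitometry; unpaired t-test.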

[4] = tested on: A549; experiment: Cytotoxicity against human A549 cells at 10 uM after 24 hrs […]; format: functional, cell-based

SMILES	Activity [1] [%]	Activity [2]	Activity [3]	Activity [4]
CC[C@]12C=CCN3CC[C@@]4(c5ccc(OC)cc5N(C)[C@H]4[C@@](O)(C(=O)OC)[C@@H]1OC(=O)CCC(=O)N[C@H]1CCc4cc(OC)c(OC)c(OC)c4-c4ccc(SC)c(=O)cc41)[C@@H]32	74	Active	Active	
CCC1=C[C@H]2CN(C1)Cc1c([nH]c3ccccc13)[C@@](C(=O)OC)(c1cc3c(cc1OC)N(C)[C@H]1[C@@](O)(C(=O)OC)[C@H](OC(=O)CCC(=O)N[C@H]4CCc5cc(OC)c(OC)c(OC)c5-c5ccc(SC)c(=O)cc54)[C@]4(CC)C=CCN5CC[C@]31[C@@H]54)C2		Active		
CC[C@]12C=CCN3CC[C@@]4(c5ccc(OC)cc5N(C)[C@H]4[C@@](O)(C(=O)OC)[C@@H]1OC(=O)CCC(=O)OC1C[C@@]4(O)[C@@H](OC(=O)c5ccccc5)[C@@H]5[C@]6(OC(C)=O)CO[C@@H]6C[C@H](O[Si](CC)(CC)CC)[C@@]5(C)C(=O)[C@H](OC(C)=O)C(=C1C)C4(C)C)[C@@H]32 (some centres not stated)		Active		
CC[C@]12C=CCN3CC[C@@]4(c5ccc(OC)cc5N(C)[C@H]4[C@@](O)(C(=O)OC)[C@@H]1OC(=O)CCCCCCCCC(=O)OC1C[C@@]4(O)[C@@H](OC(=O)c5ccccc5)[C@@H]5[C@]6(OC(C)=O)CO[C@@H]6C[C@H](O[Si](CC)(CC)CC)[C@@]5(C)C(=O)[C@H](OC(C)=O)C(=C1C)C4(C)C)[C@@H]32 (some centres not stated)		Active	Active	
CC[C@]12C=CCN3CC[C@@]4(c5ccc(OC)cc5N(C)[C@H]4[C@@](O)(C(=O)OC)[C@@H]1OC(=O)CCCCCCCCC(=O)O[C@H]1c4cc5c(cc4[C@@H](c4cc(OC)c(OC)c(OC)c4)[C@H]4C(=O)OC[C@@H]41)OCO5)[C@@H]32		Active		
CC[C@]12C=CCN3CC[C@@]4(c5ccc(OC)cc5N(C)[C@H]4[C@@](O)(C(=O)OC)[C@@H]1OC(=O)CCC(=O)O[C@H]1c4cc5c(cc4[C@@H](c4cc(OC)c(OC)c(OC)c4)[C@H]4C(=O)OC[C@@H]41)OCO5)[C@@H]32		Active		
CC[C@]12C=CCN3CC[C@@]4(c5ccc(OC)cc5N(C)[C@H]4[C@@](O)(C(=O)OC)[C@@H]1OC(=O)CCCCCCCCC(=O)N[C@H]1CCc4cc(OC)c(OC)c(OC)c4-c4ccc(SC)c(=O)cc41)[C@@H]32		Active		
CCC1=C[C@H]2CN(C1)Cc1c([nH]c3ccccc13)[C@@](C(=O)OC)(c1cc3c(cc1OC)N(C)[C@H]1[C@@](O)(C(=O)OC)[C@H](OC(=O)CCC(=O)O[C@H]4c5cc6c(cc5[C@@H](c5cc(OC)c(OC)c(OC)c5)[C@H]5C(=O)OC[C@@H]54)OCO6)[C@]4(CC)C=CCN5CC[C@]31[C@@H]54)C2		Active		Active

— ChEMBL document CHEMBL1150361, “Inhibitors of tubulin polymerization: synthesis and biological evaluation of hybrids of vindoline, anhydrovinblastine and vinorelbine with thiocolchicine, podophyllotoxin and baccatin III” (2008)
